Hits are enriched below; roughly 2.4% of the tested compounds scored in any of these assays.
LGR2 inh: inhibitors of bursicon-induced LGR2 CRE-luciferase signal, primary screen, cell-based, HEK293, CRE-luciferase reporter, bursicon stimulation; inhibition, % at 9.99 µM; AID 720647, 2013; bursicon-stimulated, 4 h; actives 0.35% (n = 380,000);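 active = drop in luminescence signal, shown as inhibition above about 50% in the replicate tests, limit read from the data, passing the limit was not always enough; inconclusive = probably only some replicates passing the limit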;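 also: agonist challenge used bursicon conditioned medium at about half maximal strength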
E-selectin induc: E-selectin induction in HUVECs, primary screen, imaging, HUVEC, immunofluorescence imaging, single point; normalized: neutral wells 0, TNF-alpha wells 100; actives 0.37% (n = 260,000); activation, % at 7.58 µM; P16581;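 active = mean E-selectin-positive cell signal at least 10% of the positive control, reached in at least 60% of replicates, without over 20% cell loss; inconclusive = no rule given, readout overlaps actives, possibly toxicity-flagged; inactive = the rest, including those meeting only one limit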
Target sequence (P16581 whole entry, looked up): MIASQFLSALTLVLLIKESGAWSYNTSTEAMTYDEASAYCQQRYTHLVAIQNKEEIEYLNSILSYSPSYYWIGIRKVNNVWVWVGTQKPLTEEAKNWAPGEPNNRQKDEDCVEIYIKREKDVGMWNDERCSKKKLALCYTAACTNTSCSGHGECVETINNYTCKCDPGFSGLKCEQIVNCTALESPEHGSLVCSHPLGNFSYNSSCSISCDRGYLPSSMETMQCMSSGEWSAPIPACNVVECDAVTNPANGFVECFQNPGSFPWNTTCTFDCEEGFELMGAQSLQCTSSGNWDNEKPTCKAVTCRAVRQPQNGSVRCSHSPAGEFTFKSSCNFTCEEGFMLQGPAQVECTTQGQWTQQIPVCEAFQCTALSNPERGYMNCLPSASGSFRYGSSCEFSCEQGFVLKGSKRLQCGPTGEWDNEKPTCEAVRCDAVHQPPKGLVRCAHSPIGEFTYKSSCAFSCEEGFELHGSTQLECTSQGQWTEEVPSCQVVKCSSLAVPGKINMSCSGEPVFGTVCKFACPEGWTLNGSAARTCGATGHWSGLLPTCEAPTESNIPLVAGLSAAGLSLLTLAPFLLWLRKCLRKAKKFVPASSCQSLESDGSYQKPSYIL
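System: HUVEC, human umbilical vein endothelial cells; quantity: 3,000 cells/well; buffer or medium: EGM-2 medium, gelatin-coated wells; dosing: single-point compound dose; detection: immunofluorescence imaging; evaluation: % PE-positive cells; benchmarks: TNF-alpha, DMSO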
rRNA inh HTS: reduced GFP signal of wild-type E. coli, primary screen, bacterial rRNA inhibitor project, GFP/RFP fluorescence, OD600, single point; actives 1.6% (n = 350,000); E. coli WT GFP vs humanized-ribosome RFP mutants, 24 h; active compounds read low; DMSO median 0, no signal -100; GFP signal change (wild-type ribosome), % (no concentration beside the values);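 active = significant combined selectivity score with lowered wild-type GFP, culture density cut under 30%, mutant RFP and density less affected; inactive = any of these conditions unmet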
EWS-Fli inh: EWS/Fli-driven NR0B1 reporter inhibitors, primary screen, A673 cells, NR0B1 luciferase, luminescence, MLPCN library; AID 651661, 2012; inhibition, % at 12.6 µM; viability-normalised; actives 0.67% (n = 350,000);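 active = mean inhibition of at least 50% after viability correction, with every replicate also passing that limit; inconclusive = mean reaches 50% but only one of two replicates passes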;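 also: firefly luciferase signal divided by Alamar Blue viability fluorescence both relative to DMSO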
HepG2 tox: cytotoxicity in HepG2 cells, dose response, cytotoxicity control, cell-based, CellTiter-Glo luminescence, cherry-pick, set 4; activity change, negative = cytotoxicity, unspecified at 26 µM; shares compounds with rRNA inh HTS; AID 743480, 2014; 30 tested, under 10 active; HepG2 viability, ATP luminescence, 72 h;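 active = compounds whose fitted half-maximal signal-loss concentration is at most twice their highest valid dose; inconclusive = flat curve with 30 to 70% signal loss, or poor fit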
AID977621: growth inhibition of wild-type GFP E. coli, dose response, H69 mutant RFP, cherry-pick | shares compounds with rRNA inh HTS | E. coli wild-type GFP strain growth, fluorescence, 24 h | activity change, negative = inhibition at 50 µM | 1,900 tested, under 10 active;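 active = Wild-type ribosome reporter drop at least double the humanized mutant ribosome reporter drop, growth loss under a set limit; inconclusive = no clear call, values can overlap the other calls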;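 also: wild-type GFP and H69 mutant RFP strains grown together 50/50 in each well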
AID977628: E. coli growth inhibition, wild-type GFP versus h24 humanized RFP strain, dose response, h24 mutant RFP vs wild-type GFP, cherry-pick | shares compounds with rRNA inh HTS | E. coli WT GFP strain growth, fluorescence, 24 h | activity change, negative = inhibition at 50 µM | 1,900 tested, under 10 active | AID 977628, 2014;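 active = compound lowering the normal-ribosome reporter at least twice as much as the humanized-ribosome reporter, growth loss under a set limit; inconclusive = no clear call, values can overlap the other calls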;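 also: wild-type GFP and h24 humanized RFP strains co-cultured 1 to 1 per well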
Of the large screens only hits and unclear results are named; the others gave an inactive call (follow-up assays come after a bar, where shown); ! = a repeat was not active.

O=C(Cc1ccncc1)NCC[C@@H]1CC[C@H](NC(=O)C2CCCC2)[C@H](CO)O1	none
Nc1cccc(-c2nc3ncccc3o2)c1	none (no result: E-selectin induc)
O=C(c1ccccc1)N(c1ccccc1)c1nccc2ccccc12	rRNA inh HTS -28.0 | AID977621 inactive
C[C@H]1CN([C@@H](C)CO)C(=O)CCCn2nncc2CO[C@@H]1CN(C)Cc1ccccc1C(F)(F)F	rRNA inh HTS -18! | AID977621 inactive | AID977628 inconclusive
COc1cccc(NC(=O)N[C@H]2C=C[C@H](CC(=O)Nc3ccccc3)O[C@@H]2CO)c1	none
NS(=O)(=O)c1ccc(NC(=O)c2cc(Cl)sc2Cl)cc1	rRNA inh HTS -25 (no result: E-selectin induc) | AID977621 inactive | AID977628 inactive
O=C(N/N=C/c1ccc(Cl)cc1Cl)c1ccncc1	none
CCCC(=O)Nc1sc2c(c1C(=O)Nc1ccccn1)CCCC2	rRNA inh HTS -30 (no result: LGR2 inh) | AID977621 inactive | AID977628 inactive
COc1ccc(C2c3ccc4ccccc4c3Oc3ncn(CCO)c(=N)c32)cc1OC (stereo not given)	none (no result: E-selectin induc, EWS-Fli inh)
CC(C)NC(=O)N(C)C[C@H]1OCCCC[C@@H](C)Oc2ccc(NC(=O)Nc3cccc4ccccc34)cc2C(=O)N([C@@H](C)CO)C[C@H]1C	rRNA inh HTS -30.7 (no result: E-selectin induc) | AID977628 inconclusive
Cc1c(C(=O)O)sc2nc(CSc3ncc(C(F)(F)F)cc3Cl)[nH]c(=O)c12	rRNA inh HTS -33 (no result: E-selectin induc) | HepG2 tox inactive
C[C@H]1CN(C)C(=O)Cc2ccccc2O[C@H]1CN(C)C(=O)OC(C)(C)C	none (no result: LGR2 inh, E-selectin induc, EWS-Fli inh)
O=C(CN1C(=O)C2CCCCC2C1=O)Nc1cccc([N+](=O)[O-])c1 (stereo not given)	none
COc1ccc(NC(=O)Nc2cccc([N+](=O)[O-])c2)cc1Cl	LGR2 inh inconclusive
CCOC(=O)C1CCCN(Cc2c(Cl)cccc2Cl)C1 (stereo not given)	rRNA inh HTS -23 (no result: E-selectin induc) | AID977621 inactive | AID977628 inactive
O=C(C[n+]1ccn(-c2ccccc2)c1)c1ccc([N+](=O)[O-])cc1	rRNA inh HTS -22 | AID977628 inactive
Cc1ccc(S(=O)(=O)Nc2ccc3c(c2)C(=O)N([C@H](C)CO)C[C@H](C)[C@H](CN(C)C(=O)Cc2ccccc2)OCCCC[C@H](C)O3)cc1	none (no result: E-selectin induc)
O=C(Nc1ccn(Cc2ccc(Cl)cc2)n1)c1ccccc1	rRNA inh HTS -24 | AID977621 inactive | AID977628 inactive
Cc1noc(C)c1C(=O)Nc1ccc(N(C)C)cc1	none (no result: EWS-Fli inh)
Cc1noc(C)c1S(=O)(=O)Nc1ccc2c(c1)C(=O)N([C@H](C)CO)C[C@@H](C)[C@H](CN(C)S(=O)(=O)c1cn(C)cn1)OCCCC[C@@H](C)O2	none (no result: E-selectin induc)
O=C1CC(c2ccco2)CC(O)=C1C=Nc1cc(Cl)ccc1Cl (stereo not given)	none (no result: rRNA inh HTS, EWS-Fli inh)
O=C(O)c1cc(NS(=O)(=O)c2cccc3nsnc23)cc(C(=O)O)c1	none
CCC(C)c1ccccc1NC(=O)c1cccc(-n2cnnn2)c1 (stereo not given)	rRNA inh HTS -21.1 | AID977621 inactive | AID977628 inactive
CCCC(=O)Nc1ccc2c(c1)OC[C@@H](C)N(C(=O)c1cnccn1)C[C@@H](C)[C@@H](OC)CN(C)C2=O	none
CNC[C@@H]1Oc2c(NC(=O)Nc3c(C)noc3C)cccc2C(=O)N([C@@H](C)CO)C[C@@H]1C	none
COc1ccc(C2CC(c3ccc(Br)cc3)=NN2C(=O)CN2CCCC2)cc1 (stereo not given)	rRNA inh HTS -19 | AID977621 inactive | AID977628 inconclusive
CN(C)c1ccc2c(c1)[C@H]1C[C@H](CC(=O)N3CCCCC3)O[C@@H](CO)[C@H]1O2	none
CO[C@@H]1CN(C)C(=O)c2cc(NC(C)=O)ccc2OC[C@H](C)N(Cc2ccccc2F)C[C@H]1C	none
CCn1cc(C(=O)OCC(=O)Nc2ccccc2OC(F)F)c(=O)c2ccc(C)nc21	none
CCCNC(=O)Nc1ccc2c(c1)C(=O)N(C)C[C@@H](OC)[C@@H](C)CN(C(=O)c1ccccc1F)[C@H](C)CO2	none
C[C@@H]1CN([C@@H](C)CO)C(=O)c2cc(NC(=O)Nc3ccc(C(F)(F)F)cc3)ccc2O[C@@H](C)CCCCO[C@H]1CN(C)Cc1ccc2c(c1)OCO2	none
Cc1noc(C)c1NC(=O)Nc1ccc2c(c1)C(=O)N([C@@H](C)CO)C[C@@H](C)[C@H](CN(C)C(=O)Nc1c(C)noc1C)O2	none
COc1ccc(-c2cc(C(=O)Nc3ccc(C(N)=O)cc3)c3ccccc3n2)cc1OC	rRNA inh HTS -26 (no result: E-selectin induc) | AID977621 inactive | AID977628 inactive
COc1cccc(S(=O)(=O)Nc2ccc3c(c2)C(=O)N(C)C[C@@H](OC)[C@H](C)CN(Cc2ccccc2F)[C@H](C)CO3)c1	none
COc1ccc2c3c([nH]c2c1)[C@@H](CO)N(C(=O)CN1CCOCC1)CC31CN(C)C1	none (no result: LGR2 inh, E-selectin induc, EWS-Fli inh)
C[C@@H]1CN([C@H](C)CO)C(=O)c2cc(NC(=O)c3ccncc3)ccc2O[C@@H]1CN(C)Cc1ccc(C(F)(F)F)cc1	none
COc1cccc(C#Cc2cnc3c(c2)C(=O)N([C@@H](C)CO)C[C@@H](C)[C@@H](CN(C)C(=O)C2CCOCC2)O3)c1	none
C=CCNc1ccc2c(c1)OC[C@H](CC(C)C)NS2(=O)=O	rRNA inh HTS -22.8 | AID977621 inconclusive
Cc1cc(Br)c2nc(-c3ccc(Cl)cc3)c(Cc3cccc(Cl)c3)n2c1	rRNA inh HTS -19 | AID977621 inconclusive | AID977628 inconclusive
CCN1[C@@H]2Cn3c(ccc(C4=CCCCC4)c3=O)[C@H]1[C@@H](C(=O)NCC(F)(F)F)[C@@H]2CO	none (no result: LGR2 inh, E-selectin induc, EWS-Fli inh)

Screening results: PubChem, Broad Institute
